Tests used:
[1] = PK in plasma and skin suction blister fluid; format: in vivo, human; conditions: for Individual suction blister fluid versus plasma ratio, geometric mean (CV): Day 6; for Total concentration in blister fluid, geometric mean (CV): Day 6, 2–4 h after drug intake, unchallenged skin
Summary of the method: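 Healthy men, 12 per arm, took test compound orally twice daily for 7 days. Total drug was measured in plasma and suction blister fluid on Day 6, […], and reported as geometric mean (CV). Blister-fluid-to-plasma ratios were calculated per subject.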

[2] = system: imiquimod (IMQ)-induced psoriasis; conditions: mice, compared with vehicle; cited from earlier work
[3] = system: LPS-driven systemic inflammation (TLR4 activation); assay: Systemic intravenous LPS challenge; format: in vivo, human; conditions: for Mild increase in core temperature after LPS: 2–6 h after i.v. LPS challenge; for LPS-driven increases in systolic blood pressure and pulse rate / Anti-inflammatory cytokine IL-10 after LPS challenge: compared with placebo; for Suppression of circulating TNF-α response vs. placebo / Anti-inflammatory cytokine IL-10 after LPS challenge / LPS-induced increases in IL-8, CRP and procalcitonin / IL-6 (blood): GMR of treatment effect vs. placebo (90% CrI) / TNF-α (blood): GMR of treatment effect vs. placebo (90% CrI): i.v. LPS challenge; for Suppression of circulating TNF-α response vs. placebo: averaged 0.5 to 6 h after LPS; for LPS-induced increases in IL-8, CRP and procalcitonin: vs placebo; for IL-6 (blood): GMR of treatment effect vs. placebo (90% CrI) / TNF-α (blood): GMR of treatment effect vs. placebo (90% CrI): same dosing
Summary of the method: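 On Day 7 of twice-daily oral treatment (12 healthy men per arm), purified E. coli O113 LPS 1 ng/kg in glucose 2.5%–NaCl 0.45% was given as a 2-min i.v. infusion. Hydration infusion ran from 2 h before to 6 h after. Cytokines, acute phase proteins, leukocytes, pulse, blood pressure and temperature were followed from 0.5 to 24 h. Bayesian repeated-measures ANCOVA gave GMR vs placebo (90% CrI).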

[4] = system: LPS (TLR4 agonist)-driven cytokine release in whole blood; assay: Ex vivo whole blood challenge with LPS; format: cell-based, human
Summary of the method: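 Blood was drawn from healthy men, 12 per arm, at two baselines (Day −1, Day 1) and on Day 6 of oral twice-daily dosing. Challenges were run in duplicate at 37°C for 24 h: LPS 0.1 ng/mL or R848 0.35 μg/mL in prefilled culture tubes, and IL-1β 125 ng/mL in sodium heparin tubes. Supernatant cytokines were measured by multiplex immunoassay.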

Safety monitoring = format: in vivo, human; conditions: safety analysis set; BAY groups N = 13, prednisolone N = 12; 7 days b.i.d.
[5] = system: LPS (TLR4)-driven TNF-α release in whole blood; conditions: 120 mg b.i.d. BAY1834845, 100 mg b.i.d. BAY1830839; ref multiple ascending dose phase I studies; cited from earlier work
[6] = 120 mg b.i.d. BAY1834845, 100 mg b.i.d. BAY1830839; ref multiple ascending dose phase I studies; cited from earlier work
[7] = system: imiquimod (IMQ)-induced skin inflammation (TLR7 activation); assay: IMQ skin challenge: skin perfusion; format: in vivo, human; conditions: for Erythema: GMR of treatment effect vs. placebo (90% CrI): same dosing; for Clinical evaluation of skin reactions (visual grading): vs placebo
Summary of the method: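 Healthy men (12 per arm) took test compound (120 or 100 mg), placebo or prednisolone 20 mg b.i.d. orally for 7 days. From Day 3, 5% imiquimod cream (100 mg) went daily on tape-stripped back skin under 12-mm occlusion chambers for 3 days. Erythema (3D imaging), LSCI perfusion and CEA were read at baseline, 24, 48 and 72 h. Bayesian repeated-measures ANCOVA used log-transformed change from baseline.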

[8] = system: imiquimod (IMQ)-induced skin inflammation (TLR7 activation); assay: Skin suction blister fluid analysis after IMQ challenge; format: in vivo, human; conditions: for Responses of CD8+ T cells and dendritic cells in suction blister fluid: 72 h after start of IMQ challenge; for IMQ-driven IP-10 and MxA in skin suction blister exudate: analysis on Day 6
Summary of the method: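 Suction blisters were raised by negative-pressure device on imiquimod-inflamed back skin at baseline and 24, 48 and 72 h after challenge start. Subjects were healthy men, 12 per arm, on oral twice-daily treatment begun 2 days before challenge. Blister fluid was analysed for immune cell subsets by flow cytometry and for cytokines/chemokines by multiplex immunoassay.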

IL-1β-induced cytokines = conditions: upregulation in comparison with vehicle control also reported; cited from earlier work

Individual suction blister fluid versus plasma ratio, geometric mean (CV) [1] | Total concentration in blister fluid, geometric mean (CV) [1] | Compound | Severity of psoriasis-like lesions; extent of erythema, skin thickening and scaling [2] | Mild increase in core temperature after LPS [3] | LPS-driven increases in systolic blood pressure and pulse rate [3] | Suppression of circulating TNF-α response vs. placebo [3] [%] | Anti-inflammatory cytokine IL-10 after LPS challenge [3] | LPS-induced increases in IL-8, CRP and procalcitonin [3] | IL-6 (blood): GMR of treatment effect vs. placebo (90% CrI) [3] | TNF-α (blood): GMR of treatment effect vs. placebo (90% CrI) [3] | Inhibition of TLR4-driven IL-6 in ex vivo whole blood challenge [4] | Inhibition of TLR4-driven TNF-α in ex vivo whole blood challenge [4] | Mean suppression of TNFα (TLR4-cytokine release in ex vivo whole blood assay) [5] [%] | Systemic exposure [6] | Erythema: GMR of treatment effect vs. placebo (90% CrI) [7] | Clinical evaluation of skin reactions (visual grading) [7] | Responses of CD8+ T cells and dendritic cells in suction blister fluid [8] | IMQ-driven IP-10 and MxA in skin suction blister exudate [8] | further results
0.59 (16.2%) | 3.0 (28.3%) mg/L | CC(C)(O)CCn1cc2cc(NC(=O)c3cccc(C(F)(F)F)n3)c(C(C)(C)O)cc2n1 [BAY1830839] | significantly reduced | without suppressing | suppressed | ≥ 80 | did not lead to an increase | inhibited | 0.26 (0.17, 0.34) | 0.14 (0.09, 0.19) | 73% | 75% | 70 | 4.3 (42.8%) mg/L | 0.83 | less severe inflammatory reaction | suppressed | strongly suppressed | Any treatment-emergent AE (Safety monitoring): 8 (61.5%) n (%) of participants; Erythema: GMR of treatment effect vs. placebo (90% CrI) ([7]; listed as BAY 1830839): 0.83 (0.67, 0.99)
– | – | CC[C@@H]1[C@H](F)C(=O)N[C@@H]1COc1nccc2cc(C(N)=O)c(OC)cc12 [PF‐06650833] | – | – | – | – | – | – | – | – | – | – | – | – | – | – | – | – | Effects on IL-1β-induced cytokines (IL-1β-induced cytokines): weak effects
– | – | C[C@]12C=CC(=O)C=C1CC[C@@H]1[C@@H]2[C@@H](O)C[C@@]2(C)[C@H]1CC[C@]2(O)C(=O)CO [Prednisolone, prednisolone, reference compound] | – | – | – | – | induced | – | 0.31 (0.21, 0.41) | 0.31 (0.20, 0.41) | – | – | – | – | 0.86 (0.69, 1.02) | – | suppressed | strongly suppressed | Erythema: GMR of treatment effect vs. placebo (90% CrI) ([7]; listed as prednisolone): 0.86; Responses of NK cells and classical monocytes in suction blister fluid ([8]; 72 h post-challenge, after preceding increase up to 48 h): markedly suppressed
0.43 (22.7%) | 2.6 (32.3%) mg/L | CC(C)(O)c1cc2nn(CCS(C)(=O)=O)cc2cc1NC(=O)c1cccc(C(F)(F)F)n1 [BAY1834845, zabedosertib] | significantly reduced | without suppressing | suppressed | ≥ 80 | did not lead to an increase | inhibited | 0.27 (0.18, 0.36) | 0.20 (0.13, 0.27) | approximately 50% | approximately 50% | 40 | 5.2 (19.4%) mg/L | 0.75 | less severe inflammatory reaction | suppressed | strongly suppressed | Erythema: GMR of treatment effect vs. placebo (90% CrI) ([7]; listed as BAY 1834845): 0.75 (0.60, 0.89)
